The list is not random: actives were taken first. Their share in the collection is about 1.8%.
GalR3 antag: blocks the human galanin receptor 3 | HEK293 GalR3-CNG cAMP membrane potential fluorescence; galR3 body fused to GalR1 C-terminus | inhibition, % at 3 µM | 360,000 compounds, 0.44% hits | AID 651719;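 active = inhibition above the screen-wide average plus 3 SD, cut at about 13% in these data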;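 note: forskolin and galanin both at EC90 stimulate the cells; cAMP rise reported by CNG channel membrane potential dye signal; 0% = forskolin plus galanin with DMSO and 100% = forskolin alone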
PG9 binder: binds the HIV-1 gp120 antibody PG9. TR-FRET gp120-PG9 antibody binding. inhibition, % at 6.7 µM. 360,000 compounds, 0.43% hits. AID 624416; in the data active = inhibition above about 8.5%
NR1D1 modulator: modulates human Rev-erb alpha binding to DNA; P20393; Rev-erbα–FITC-DNA binding, fluorescence polarization, 90 min; activity, % at 10 µM; 370,000 compounds, 0.79% hits; AID 1259318;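 active = activity above about 14%, limit read from the data; passing the limit was not always enough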;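 note: 0% = DMSO wells with 35 nM protein and 100% = DMSO wells with 750 nM protein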
NR2E3 ag-1: activates human NR2E3 receptor. 360,000 compounds, 0.35% hits. inhibition of corepressor binding, % at 3.98 µM. Q9Y5X4. CHO-S Gal4-NCOR/VP16-NR2E3 two-hybrid, luciferase;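 active = inhibition above the mean of all tested compounds plus 3 SD, cut at about 70% in these data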;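 note: 0% = DMSO with NR2E3 transfected cells and 100% = cells lacking NR2E3 construct; higher means lower luciferase signal from less NR2E3 corepressor binding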
Target sequence (Q9Y5X4 whole entry, looked up, the tested form may be a part): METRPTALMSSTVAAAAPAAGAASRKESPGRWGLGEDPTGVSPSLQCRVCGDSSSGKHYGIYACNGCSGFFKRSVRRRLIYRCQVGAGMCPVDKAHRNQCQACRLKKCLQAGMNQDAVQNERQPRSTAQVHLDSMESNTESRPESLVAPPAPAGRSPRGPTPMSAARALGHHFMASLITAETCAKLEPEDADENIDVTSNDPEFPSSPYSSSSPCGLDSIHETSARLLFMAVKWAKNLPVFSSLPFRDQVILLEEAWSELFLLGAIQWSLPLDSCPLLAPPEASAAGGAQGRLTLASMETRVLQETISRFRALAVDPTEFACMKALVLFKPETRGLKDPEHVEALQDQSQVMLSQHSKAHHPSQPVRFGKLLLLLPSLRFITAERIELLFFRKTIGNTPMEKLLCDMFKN
NR2E3 ag-2: agonists of human nuclear receptor NR2E3 | Q9Y5X4 | GST-NR2E3/biotin-RetCOR TR-FRET, 1536-well | inhibition of corepressor binding, % at 4.78 µM | 320,000 compounds, 0.12% hits;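 active = percent inhibition above the cutoff of mean plus 3 SD of all tested compounds, set per screening campaign, cut at about 20% in these data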;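 note: 0% = DMSO wells and 100% = biotin wells as full block of FRET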
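System: GST-tagged NR2E3 plus biotinylated RetCOR corepressor; Amount: 1.35 nM GST-tagged NR2E3 final; Dosing: single nominal compound dose of 4.8 µM; Schedule: 5 h incubation at 4 °C; Technique: TR-FRET with europium anti-GST and streptavidin-D2, 340 nm excitation; Controls: biotin wells as high control, 0.6% DMSO wells as low control.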
NR1D1 mod conf: Rev-erb alpha (human) modulation, hit confirmation | shares compounds with NR1D1 modulator | Rev-erb alpha FITC-DNA binding, fluorescence polarization, 90 min | activation, % at 25 µM | 3,000 compounds, 61% hits;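 active = activation at or above a set limit, or at least 3 SD above the negative control mean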;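 note: 0% = 35 nM protein with DMSO and 100% = 750 nM protein high control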
RORg counter: affects RORgamma DNA binding in a Rev-erb alpha counter-screen; shares compounds with NR1D1 modulator; purified RORgamma protein-FITC-DNA binding, fluorescence polarization; IC50, µM; 910 compounds, 8% hits; AID 1259320;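 active = Compounds whose fitted half-maximal concentration for disrupting protein-DNA binding is below 10 micromolar; the record names Rev-erb in its text, so the target is in doubt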
* marks the source's active call; other numbers are inactive results; i = inactive; / = no result shown.

SMILES	GalR3 antag	PG9 binder	NR1D1 modulator	NR2E3 ag-1	NR2E3 ag-2	NR1D1 mod conf	others
NC(=O)c1cc2ccccc2o/c1=N\NC(=O)c1ccccc1O	-9.8	-5.7	21.0*	-27.7	-0.4	-11.2
COC(=O)Cn1cnc2c(cnn2-c2ccc(OC)cc2)c1=O	-8.0	-0.8	-2.9	-45.2	2.9	/
COc1ccc2nc(SCC(=O)Nc3ccc(S(=O)(=O)N4CCCC4)cc3)c(C#N)cc2c1	-4.2	-1.7	109.1*	-22.8	-1.2	74.0*	RORg counter=>40
Cc1csc(NC(=O)c2cccs2)n1	-5.6	-1.6	1.9	-37.9	1.6	/
CCOC(=O)c1sc(NC(=O)CSc2nc(C)cc(-c3ccccc3)n2)c(C#N)c1C	-7.4	-3.1	-1.9	-4.7	0.8	/
COC(=O)[C@@H](N[C@H](/C=C/c1ccccc1)[C@@H](O)Cc1ccccc1)C(C)C	-7.0	-1.0	-6.7	/	/	/
CN(C)c1nc(-c2cccnc2)nc(-c2ccccc2)c1C#N	-8.9	-2.2	36.9*	-11.8	/	29.5*	RORg counter=>40
CCOc1ccc2nc(SCC(=O)N3c4ccccc4Sc4ccccc43)c(C#N)cc2c1	-0.7	-2.6	141.5*	11.0	-0.5	60.6*	RORg counter=>40
FC(F)(F)Oc1ccc(Cn2ccc3ccc(-c4ccc5ccn(Cc6ccc(OC(F)(F)F)cc6)c5c4)cc32)cc1	/	/	1.8	/	/	/
Cc1ccc2nc(SCC(=O)N3N=C(c4cccs4)CC3c3ccc(F)cc3)nc(=O)n2c1 (stereo unspecified)	1.3	3.0	-3.9	9.3	/	/
O=C(NCCO)[C@H](Cc1ccccc1)NC1(C(=O)NCCN2CCOCC2)CCCCC1	/	/	4.6	/	/	/
COc1cccc(C(=O)n2ccc3ccc(-c4ccc5ccn(C(=O)c6cccc(OC)c6)c5c4)cc32)c1	/	/	43.7*	/	/	85.4*	RORg counter=i
CC(c1nc2ccccc2[nH]1)n1c(=O)c(-c2cccs2)nc2ccccc21 (stereo unspecified)	-4.4	0.1	30.4*	/	/	18.4*
O=P(CCCCCCCCCP(=O)(c1ccccc1)c1ccccc1)(c1ccccc1)c1ccccc1	-5.4	-0.2	-3.9	2.8	2.6	/
COc1ccc(C(=O)Nc2cccc(-c3cnc4ccccc4n3)c2)cc1	-2.7	-1.3	25.6*	-37.9	1.1	13.4
Cc1cc(N2CCN(c3ncccn3)CC2)nc2c(C)cccc12	-7.7	-1.8	35.0*	-9.3	0.5	5.7
Cc1ccccc1NC(=O)CCS(=O)(=O)c1ccccc1	/	/	-5.0	/	/	/
COc1ccc(OC)c(C(=O)COC(=O)c2[nH]c(C)c(C(C)=O)c2C)c1	-2.9	7.6	15.9*	5.2	/	10.1
CCOC(=O)C(=CNc1nc2ccc(C(=O)OCC)cc2s1)C(=O)OCC	-0.4	1.3	34.5*	-9.6	5.1	19.4*
COc1ccc(NC(=O)Cn2c(=O)n(-c3ccccc3)c(=O)c3oc4ccccc4c32)c(OC)c1	-9.3	-0.3	12.3	-4.8	3.7	/
CCn1cc(C(=O)NCCc2ccc(Cl)cc2)c(=O)c2ccc(C)nc21	-8.2	-1.2	29.1*	5.5	/	14.5
O=C(NCc1ccco1)C1CCCN(c2ncccn2)C1 (stereo unspecified)	/	/	-4.2	/	/	/
CCOC(=O)c1sc(NC(=S)NC(=O)c2cccc(OC)c2)nc1C	-8.1	-1.8	93.7*	-25.0	3.3	37.7*	RORg counter=>40
C=CCNC(=S)N/N=C(\C)c1ccc(OC)cc1	-3.5	-2.3	8.8	36.5	4.7	/
CCOc1ccc2nc(SCC(=O)Nc3ccc(S(=O)(=O)N4CCCC4)cc3)c(C)cc2c1	-6.2	-0.4	25.1*	-11.0	0.8	17.5
SMILES	GalR3 antag	PG9 binder	NR1D1 modulator	NR2E3 ag-1	NR2E3 ag-2	NR1D1 mod conf	others
COC(=O)C[C@H]1CC[C@@H]2[C@H](COc3ccc(NS(C)(=O)=O)cc3C(=O)N2C)O1	/	/	5.3	/	/	/
Cc1sc2ncnc(N[C@@H](Cc3ccccc3)C(=O)O)c2c1C	-8.1	-1.2	0.2	1.3	-0.8	/
CC(C)C(=O)Nc1cccc(-c2nc3ccccc3o2)c1	-1.3	-0.2	21.3*	-108.2	0.5	19.0*
COc1ccc(CNC(=O)C(C#N)c2nc3ccccc3nc2N2CCCC2)cc1 (stereo unspecified)	-1.2	0.1	41.9*	20.2	-0.1	23.0*
N#Cc1ccc(/C=C2\CC3(OC(=O)C4CCCC4)CCCN2C3)cc1 (stereo unspecified)	/	/	-2.0	/	/	/
O=C(Nc1ccc(Oc2ccccc2)nc1)[C@H]1O[C@@H](n2ccc(=O)[nH]c2=O)[C@H](O)[C@@H]1O	0.2	1.1	19.9*	-8.7	/	-0.7
